Published values collected from several papers.
Protocols differ between the studies behind these lines.
Target: Vascular endothelial growth factor receptor 3 (FLT4, Homo sapiens, UniProt P35916)

COc1cc(Nc2ncc(F)c(Nc3ccc4c(n3)NC(=O)C(C)(C)O4)n2)cc(OC)c1OC
inhibition (binding; 10 µM): 100%

Nc1ncc(-c2nc(N3CCOCC3)nc(N3CCOCC3)n2)c(C(F)F)n1
remaining binding (cell-free assay, competition with immobilised ligand; 10 µM): 77%

CC(C)(C)c1cc(C=C(C#N)C#N)cc(Br)c1O
remaining activity (enzyme activity, inhibitor; 0.5 µM): 102%

COc1ncccc1-c1cnn2ccc(N3CCN(C(=O)OC(C)C)CC3)nc12
remaining binding (binding, competition with immobilised ligand; 1 µM): 99%

Cc1nn(C)cc1-c1nc2c(N3CCN(Cc4ccc(Cl)cc4)CC3)c(Cl)cnc2[nH]1
remaining binding (binding, competition with immobilised ligand; 1 µM): 0%

Cn1cc(-c2cccc(N3CCc4c(sc5c4CC(C)(C)C5)C3=O)c2CO)cc(Nc2ccncn2)c1=O
inhibition (enzyme activity, inhibitor; 1 µM): 13%

COCc1c(-c2cc3cc(C)cc(OC)c3s2)c2c(N)ncnn2c1CN1CCNC(=O)C1
inhibition (cell-free assay, competition with immobilised ligand; 1 µM): 93.8%

Cn1cncc1[C@@](O)(COc1ccc(C#N)cc1-c1ccc(OC(F)(F)F)cc1)c1ccc(C#N)cc1
remaining binding (cell-free assay, competition with immobilised ligand; 1 µM): 90%

Cn1cc(-c2cc(F)cc(N3CCn4c(cc5c4CCCC5)C3=O)c2CO)cc(Nc2ccc(N3CCN(C4COC4)CC3)cn2)c1=O
inhibition (enzyme activity, inhibitor; 0.1 µM): 12%

N#CC1(c2ccccn2)CCN(Cc2cc(C(=O)O)c(=O)n3ccccc23)CC1
remaining binding (cell-free assay, competition with immobilised ligand; 1 µM): 100%

O=c1[nH]c2ccccc2n1C1CCN(Cc2ccc(-c3[nH]c4cc5ncnc5cc4nc3-c3ccccc3)cc2)CC1
remaining signal (cell-free assay; 0.5 µM): 98.7%
